Assay outcomes: PubChem BioAssay, several laboratories
CSC inhib: cancer stem cell viability inhibitors, primary screen, luminescence | AID 2717, 2010 | cancer stem cell-like cells viability | inhibition, % at 7.5 µM | 1.1% of 300,000 active; in the data active means inhibition above about 75%; tested in HMLE shEcad cells
UPR XBP1 act: activators of adaptive XBP1 UPR arm, primary screen, cell-based, CHO-XBP1 luciferase reporter, luminescence, uHTS; activation, % at 20 µM; 0.33% of 330,000 active; IRE1-XBP1 UPR activation; percent of tunicamycin response, DMSO as zero; AID 463104, 2010;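 active means versus positive control, 20 µM dose yields 30% or more activation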
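Signal: luciferase luminescence; Assay system: CHO-XBP1 luciferase reporter cells; Amount: one thousand reporter cells per well; Dosing: 20 µM single concentration, DMSO 1%; Benchmarks: high control tunicamycin 10 µg/mL final, low control DMSO vehicle only; Schedule: 6 h compound exposure at 37 °C, 5% CO2; Evaluation: percent activation relative to tunicamycin reference.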
CHOP UPR activ: activators of apoptotic CHOP UPR arm, primary screen, cell-based, CHO-CHOP luciferase reporter, luminescence, uHTS; UPR activation; percent of tunicamycin response over DMSO baseline; activation, % at 10 µM; 0.34% of 330,000 active;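 active means at 10 µM dose, activation of 40% or more, normalized to positive control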
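Evaluation: % reporter activation, DMSO baseline versus tunicamycin full activation; System: CHO-CHOP luciferase reporter cell line; Input: 500 cells/well; Incubation: 6 h compound treatment, 37 °C; Measured by: Steady-Glo luciferase luminescence; Dosing: one dose, 10 µM in 0.5% DMSO; Buffer or medium: F12 medium, 10% FBS; Benchmarks: positive tunicamycin 10 µg/mL, negative DMSO alone.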
Beta cell apopt: inhibitors of cytokine-induced beta cell apoptosis, primary screen, luminescence; INS-1E cytokine-induced death, ATP luminescence, 48 h; percent of positive-control rescue, neutral wells zero; 0.8% of 300,000 active; AID 435005, 2010; protection from apoptosis, % (concentration not given with the values);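 active means Every replicate reaches about 75%, or at least half do and their mean reaches it too, limit read from the data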;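 further: higher means more ATP so stronger rescue from cytokine killing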
T cruzi repl: inhibitors of intracellular T. cruzi growth, primary screen, luminescence, NIH3T3 host cells; inhibition, % (no concentration beside the values); 1.4% of 300,000 active; AID 1885, 2009; T. cruzi beta-gal in NIH3T3, 90 h;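 active means mean inhibition across valid replicates above about 55%, limit read from the data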;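 further: signal also drops with host cell toxicity which is not excluded here; higher percent means less beta-gal luminescence so fewer parasites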
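assay system = mouse NIH/3T3 fibroblasts infected with β-gal-expressing T. cruzi Tulahuen C4 | input = 5,000 NIH/3T3 host cells per well | buffer or medium = DMEM plus 2% FBS | timing = 3 h host attachment, then at least 90 h co-culture | measured by = GalScreen luminescence, 60 min | evaluation = luminescence reflecting intracellular parasite burden, expressed as percent inhibition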
Mdm2 MdmX PPI: inhibitors of human Mdm2-MdmX association, primary screen, cell-based, luminescence, split luciferase, SaOS-2, uHTS; SaOS-2 split-luciferase Mdm2/MdmX complementation; Protein Mdm4 (Homo sapiens) + E3 ubiquitin-protein ligase Mdm2 (Homo sapiens), …; 3% of 330,000 active; inhibition, % at 8 µM;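 active means inhibition of at least 50% at 8 µM in the primary screen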
Target sequence (O15151 whole entry, looked up): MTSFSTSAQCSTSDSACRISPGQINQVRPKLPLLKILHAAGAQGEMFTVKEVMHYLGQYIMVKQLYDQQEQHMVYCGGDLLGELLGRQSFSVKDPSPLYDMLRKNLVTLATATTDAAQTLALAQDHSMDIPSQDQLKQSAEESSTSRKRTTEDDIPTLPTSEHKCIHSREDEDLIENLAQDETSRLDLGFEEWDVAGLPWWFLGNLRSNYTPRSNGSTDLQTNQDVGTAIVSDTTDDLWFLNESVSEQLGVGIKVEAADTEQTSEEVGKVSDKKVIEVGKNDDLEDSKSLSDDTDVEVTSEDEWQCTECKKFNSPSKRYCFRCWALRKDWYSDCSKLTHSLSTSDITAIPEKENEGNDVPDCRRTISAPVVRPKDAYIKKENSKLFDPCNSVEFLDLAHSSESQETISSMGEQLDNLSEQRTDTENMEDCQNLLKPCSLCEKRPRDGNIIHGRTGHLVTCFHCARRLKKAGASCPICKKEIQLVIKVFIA
Target sequence (Q00987 whole entry, looked up): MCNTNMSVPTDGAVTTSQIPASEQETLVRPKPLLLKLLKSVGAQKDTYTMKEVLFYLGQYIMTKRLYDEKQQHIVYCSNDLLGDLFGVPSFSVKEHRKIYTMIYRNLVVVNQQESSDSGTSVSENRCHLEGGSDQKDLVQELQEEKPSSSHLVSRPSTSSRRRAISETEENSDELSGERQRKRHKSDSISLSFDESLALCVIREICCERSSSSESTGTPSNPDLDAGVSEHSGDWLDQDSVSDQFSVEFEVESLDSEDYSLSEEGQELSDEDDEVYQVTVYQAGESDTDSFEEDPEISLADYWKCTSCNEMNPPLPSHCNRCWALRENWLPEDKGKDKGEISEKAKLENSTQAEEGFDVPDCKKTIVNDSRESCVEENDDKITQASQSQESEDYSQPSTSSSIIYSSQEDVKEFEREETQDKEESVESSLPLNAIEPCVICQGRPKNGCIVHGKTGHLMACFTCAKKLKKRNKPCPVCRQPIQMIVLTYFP
UPR XBP1 confirm: IRE1-XBP1 UPR arm activators, confirmation, cell-based, CHO-XBP1 luciferase reporter, luminescence, single concentration | shares compounds with UPR XBP1 act | activation, % at 20 µM | 63% of 1,000 active;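 active means reporter signal at least 30% of the positive control's activation in two or more of four replicate wells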
Mdm2-MdmX conf: Mdm2-MdmX complex disruptors, retested hits, confirmation, luminescence, single concentration; inhibition, % at 8 µM; Mdm2-MdmX binding, luminescent assay; AID 489028, 2010; shares compounds with Mdm2 MdmX PPI; 55% of 10,000 active; in the data active means inhibition above about 40%
Full FLuc ctr: full-length luciferase signal inhibition, confirmation, counter-screen for Mdm2/MdmX interaction inhibitor project, cell-based, single concentration, SaOS-2 | 77% of 6,200 active | inhibition, % at 8 µM | AID 504607, 2011 | shares compounds with Mdm2 MdmX PPI | SaOS-2 full-length luciferase counterscreen, luminescence;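 active means mean inhibition at 8 µM reaching about 37%, which flags the compound as non-specific, limit read from the data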;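 further: p53-null SaOS-2 cells with luciferase driven by a doxycycline-inducible promoter; compound on cells about two nights before reading with doxycycline added after day one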
Hits are given with their value; . = inactive; / = no result given. This is a sample that favours compounds with a hit; in the whole collection about 5% have one here.

SMILES	CSC inhib	UPR XBP1 act	CHOP UPR activ	Beta cell apopt	T cruzi repl	Mdm2 MdmX PPI	UPR XBP1 confirm	Mdm2-MdmX conf	others
COc1cc(/C=C/c2ccc3cccc(O)c3n2)cc(OC)c1OC	.	77	339	.	.	84	.	76	Full FLuc ctr=.
COc1ccc(C(C[N+](=O)[O-])c2c(-c3ccccc3)cc3ccccn23)cc1OC (stereo not drawn)	.	.	.	.	.	.	/	/
CC1CCN(Cc2c(C(=O)N/N=C/c3ccc(C(C)C)cc3)nnn2-c2nonc2N)CC1	.	35.8	.	.	.	.	74.3	/
COc1ccc(-c2csc(N(CCCN(C)C)C(=O)c3ccccc3C)n2)cc1	.	.	.	.	.	.	/	/
COc1ccc(Nc2nc(N)c([N+](=O)[O-])c(NC3CCCCC3)n2)cc1	101	53	.	.	.	70	35	.
CCn1c(=O)c(C(=O)Nc2nc3ccccc3[nH]2)c(O)c2ccccc21	.	78	.	118	.	.	.	/
COc1ccccc1C(=O)NC(=O)COC(=O)C1(C)CC1(Cl)Cl (stereo not drawn)	/	.	.	.	.	.	/	/
COc1cc([N+](=O)[O-])ccc1NC(=S)NNC(=O)c1ccc2c(c1)OCO2	.	30.1	.	.	.	.	.	/
COc1ccc(C(CCNCc2ccc(F)cc2)c2ccc(F)cc2)cc1 (stereo not drawn)	.	48	.	.	.	76	65	.	Full FLuc ctr=90
Cc1ccc2[nH]c(=O)c3cc(C(=O)N(C)c4ccccc4C)sc3c2c1	/	.	.	.	.	.	/	/
COc1ccc2oc(-c3ccc(NC(=O)c4ccc(N5CCOCC5)c([N+](=O)[O-])c4)cc3)nc2c1	.	64	.	.	.	56	.	.
CC(=O)Nc1ccc2c(c1)CCc1ccccc1-2	.	.	.	.	.	.	/	/
CCC(C)[C@H](NC(=O)N1CC(=O)Nc2ccccc21)C(=O)N[C@H](Cc1ccccc1)C(=O)O (stereo partly drawn)	.	.	.	.	.	.	/	/
Cc1ccc(NS(=O)(=O)c2cc([N+](=O)[O-])ccc2N/N=C/c2sc(N3CCOCC3)nc2-c2ccccc2)c(C)c1	.	36	.	75	.	86	31	.
COc1ccccc1CNCC(O)Cn1c2ccccc2c2ccccc21 (stereo not drawn)	.	30.1	.	102.6	.	89.6	.	67.5	Full FLuc ctr=50.1
Cc1cc(C)cc(C(=O)NC(CC(N)=O)c2ccc(NCCN3CCCC3)c([N+](=O)[O-])c2)c1 (stereo not drawn)	.	.	.	.	.	.	/	/
CC(=O)O[C@H]1[C@@H](O)[C@H](O)[C@H](Oc2c(O)c(C)c3c4c2[C@@H](C)CC[C@@H]4[C@@H](C)C[C@H]3C=C(C)C)O[C@H]1C	105.9	46.8	.	.	/	90.1	.	.
Cc1ccc(NC(=O)CCSc2nnc(C)s2)cc1	.	.	.	/	.	.	/	/
Cc1ccc(Nc2nc(NCc3ccco3)c3ccccc3n2)cc1	.	61	.	76	66	70	72	.
CCN(CC)CCNC(=O)c1ccc(NC(=O)COc2ccc3c(c2)CCC3)cc1	/	.	.	.	/	.	/	/
CC(=O)Nc1c(-c2ccccc2)nc2ccc(Cl)cn12	.	.	.	.	.	.	/	/
COc1ccc([N+](=O)[O-])cc1/C=N/Nc1nn[nH]n1	.	.	.	.	.	.	/	/
Cn1c(-c2cc(Cl)ccc2O)nc2c1c(=O)[nH]c(=O)n2Cc1ccccc1	.	.	.	.	.	.	/	/
CC1CC(C)(C)CC2(C1)NC(=O)N(CC(=O)N(Cc1ccccc1)c1ccccc1)C2=O (stereo not drawn)	.	.	.	.	.	.	/	/
CCCn1c(Nc2nc3ccccc3n2C)nc2ccccc21	104.2	55.1	.	111.0	.	89.5	56.9	100.2	Full FLuc ctr=53.0
SMILES	CSC inhib	UPR XBP1 act	CHOP UPR activ	Beta cell apopt	T cruzi repl	Mdm2 MdmX PPI	UPR XBP1 confirm	Mdm2-MdmX conf	others
C#CCOCCOCCOCCNc1nc(N2CCN(C(=O)CCCCCCCCCCNC(=O)[C@H](CCCCN)n3cc(C[C@@H](C)CC)nn3)CC2)nc(N2CCN(C(=O)CCCCCCCCCCNC(=O)[C@H](CCCN=C(N)N)n3cc(C[C@@H](C)CC)nn3)CC2)n1	102.3	31.1	.	98.9	/	.	29.0	/
O=C(N/N=C/c1ccccc1[N+](=O)[O-])C(=O)N1CCCC1	.	.	.	.	.	.	/	/
ClC(Cl)(Cl)c1nc2ccccc2n2nncc12	.	30.9	.	.	.	76.8	.	60.2	Full FLuc ctr=.
Cn1c2c(c(=O)n(C)c1=O)NC1(N2)C(=O)Nc2ccccc21 (stereo not drawn)	.	.	.	.	.	.	/	/
COc1cc2nc(N3CCN(c4cc(C)ccc4C)CC3)nc(N)c2cc1OC	106	109	.	118	56	95	62	86	Full FLuc ctr=51
Cc1ccc(Cn2c(=N)n(CC(=O)c3ccc([N+](=O)[O-])cc3)c3ccccc32)cc1	.	67.4	.	.	.	98.3	.	.
Cc1cc(C)c2c(c1)/C(=N/Nc1ccc(S(N)(=O)=O)cc1[N+](=O)[O-])CCC2	.	76	.	.	.	.	50	/
CCOC(=O)c1c(NC(=O)/C=C/C(=O)O)sc(C)c1-c1ccc(C(C)(C)C)cc1	109	47	.	79	57	87	47	80	Full FLuc ctr=56
O=C(CCn1c(=O)oc2ccc(Cl)cc21)NCCCN1CCOCC1	.	.	.	/	.	.	/	/
CC(C)(C)c1csc(NC(=O)c2ccc(Cl)s2)n1	.	30	.	.	.	.	33	/
COc1ccc(C(CCNC(C)c2ccccc2)c2ccc(F)cc2)cc1 (stereo not drawn)	.	46	.	.	.	73	63	.
Cc1cc(Cl)ccc1Oc1nc(-c2ccc(F)cc2)ccc1C#N	.	.	.	.	.	.	/	/
Cc1ccc(-n2nc3c(N4CCC(C(=O)NCCc5cccs5)CC4)nnc(C)c3c2C)cc1	.	31.1	.	.	.	54.5	45.5	.	Full FLuc ctr=89.2
